The source made the active and inactive calls. No cut-off for these calls is given here.
How the values were obtained:
[1] = biological target: T1, Inosine-5'-monophosphate dehydrogenase (Cryptosporidium parvum, UniProt Q8T6T2); assay: Inhibition of recombinant Cryptosporidium parvum IMPDH assessed as production of NADH by fluorescence assay in presence of 0.05% BSA
T1 sequence (Q8T6T2 whole entry): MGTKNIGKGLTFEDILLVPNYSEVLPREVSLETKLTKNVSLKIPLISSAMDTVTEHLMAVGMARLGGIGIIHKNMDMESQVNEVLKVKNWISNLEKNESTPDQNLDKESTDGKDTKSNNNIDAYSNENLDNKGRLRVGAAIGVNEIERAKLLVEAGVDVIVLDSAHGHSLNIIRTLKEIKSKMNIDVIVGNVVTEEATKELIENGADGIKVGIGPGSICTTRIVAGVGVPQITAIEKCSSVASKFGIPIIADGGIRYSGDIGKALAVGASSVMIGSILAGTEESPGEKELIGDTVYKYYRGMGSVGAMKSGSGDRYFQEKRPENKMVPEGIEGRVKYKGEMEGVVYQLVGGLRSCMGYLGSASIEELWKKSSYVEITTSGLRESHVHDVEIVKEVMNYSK
Method in brief: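 Enzyme inhibition was measured with 0.05% fatty acid free BSA added, to assess non-specific binding.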

[2] = biological target: T1, Inosine-5'-monophosphate dehydrogenase; assay: Inhibition of recombinant Cryptosporidium parvum IMPDH assessed as production of NADH by fluorescence assay
[3] = test system: Toxoplasma gondii; assay: Selectivity ratio for EC50 for wild type Toxoplasma gondii to EC50 for Cryptosporidium parvum IMPDH expressing Toxoplasma gondii; type: functional
[4] = test system: Toxoplasma gondii; assay: Antiparasitic activity against Cryptosporidium parvum IMPDH expressing Toxoplasma gondii assessed as growth inhibition; type: functional, organism-based
[5] = test system: Toxoplasma gondii; assay: Antiparasitic activity against wild type Toxoplasma gondii assessed as growth inhibition; type: functional, organism-based
[6] = test system: Cryptosporidium parvum; assay: Antiparasitic activity against Cryptosporidium parvum infected in IL12 knockout mouse model at 250 mg/kg, po for 7 days; type: functional, organism-based; set-up: dose 250 mg/kg
Method in brief: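 IL12 knockout mice were inoculated with 1,000 oocysts and, from 4 h post-infection, dosed by gavage once daily for 7 days at 250 mg/kg in 10% DMSO/corn oil. Controls were vehicle and paromomycin 2000 mg/kg. Oocysts from feces (days 0, 4, 7) were purified on sucrose gradients, stained 20 min with FITC-labelled OW50 antibody, and counted by flow cytometry, with ANOVA.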

[7] = test system: Liver; assay: Half life in mouse liver microsomes; type: ADME, Microsome
[8] = biological target: T2, Inosine-5'-monophosphate dehydrogenase (Cryptosporidium parvum) (UniProt Q8T6T2); assay: Pure noncompetitive inhibition of recombinant Cryptosporidium parvum IMPDH with respect to NAD+
T2 sequence (whole entry): T1 sequence (Q8T6T2 whole entry)

[9] = biological target: T2, Inosine-5'-monophosphate dehydrogenase (Cryptosporidium parvum); assay: Mixed type inhibition of recombinant Cryptosporidium parvum IMPDH with respect to NAD+

| SMILES | IC50 [2] [nM] | IC50 [1] [nM] | other results |
| --- | --- | --- | --- |
| O=C(Cc1n[nH]c(=O)c2ccccc12)Nc1ccc(Cl)c(C(F)(F)F)c1 | 40 | 61 | – |
| Cn1nc(CC(=O)Nc2ccc(Br)cc2C(F)(F)F)c2ccccc2c1=O | > 5000 | – | – |
| Cn1nc(CC(=O)Nc2ccc(C#N)c(C#N)c2)c2ccccc2c1=O | > 2500 | > 2500 | – |
| CCn1c2ccccc2c2cc(NC(=O)Cc3nn(C)c(=O)c4ccccc34)ccc21 | > 5000 | – | – |
| Cn1nc(CC(=O)Nc2ccc(Br)cc2)c2ccccc2c1=O | 130 | 130 | – |
| Cc1cc2cc(NC(=O)Cc3nn(C)c(=O)c4ccccc34)ccc2o1 | 64 | 72 | – |
| Cn1nc(CC(=O)Nc2ccc(C#N)c(Cl)c2)c2ccccc2c1=O | 290 | 470 | – |
| Cn1nc(CC(=O)Nc2ccc3oc4ccccc4c3c2)c2ccccc2c1=O | – | 30 | Ratio EC50 [3]: 7; EC50 [4]: 400 nM; EC50 [5]: 3000 nM |
| Cn1nc(CC(=O)Nc2ccc(F)c(C(F)(F)F)c2)c2ccccc2c1=O | 150 | 150 | – |
| Cn1nc(CC(=O)Nc2ccc(C#N)c(C(F)(F)F)c2)c2ccccc2c1=O | 54 | 52 | – |
| COc1cccc(NC(=O)Cc2nn(C)c(=O)c3ccccc23)c1 | > 5000 | – | – |
| CC(C)c1ccc(NC(=O)Cc2nn(C)c(=O)c3ccccc23)cc1 | > 5000 | – | – |
| Cn1nc(CC(=O)Nc2ccc(C#N)cc2)c2ccccc2c1=O | 950 | 940 | – |
| Cn1nc(CC(=O)Nc2cccc(C(F)(F)F)c2)c2ccccc2c1=O | > 5000 | – | – |
| Cn1nc(CC(=O)Nc2ccc3ccccc3c2)c2ccccc2c1=O | 63 | 140 | – |
| Cn1nc(CC(=O)Nc2ccc(Cl)cc2C(F)(F)F)c2ccccc2c1=O | > 5000 | – | – |
| Cn1nc(CC(=O)Nc2ccc3[nH]c4ccccc4c3c2)c2ccccc2c1=O | > 5000 | – | – |
| Cn1nc(CC(=O)Nc2ccc(N)c(C(F)(F)F)c2)c2ccccc2c1=O | > 5000 | – | – |

| SMILES | IC50 [2] [nM] | IC50 [1] [nM] | other results |
| --- | --- | --- | --- |
| Cn1nc(CC(=O)Nc2ccc(Cl)c(C(F)(F)F)c2)c2ccccc2c1=O | 13 | 25 | Activity [6]: inactive; Ratio EC50 [3]: 60; EC50 [4]: 400 nM; EC50 [5]: 23000 nM; t1/2 [7]: 1.32 h; Kii [8]: 3.4 nM; Kis [8]: 3.4 nM |
| Cn1nc(CC(=O)Nc2cc(Cl)cc(Cl)c2)c2ccccc2c1=O | > 5000 | – | – |
| Cc1ccc(NC(=O)Cc2nn(C)c(=O)c3ccccc23)cc1 | > 5000 | – | – |
| Cn1nc(CC(=O)Nc2cc(Cl)c(Cl)c(Cl)c2)c2ccccc2c1=O | > 5000 | – | – |
| COc1ccc(NC(=O)Cc2nn(C)c(=O)c3ccccc23)cc1 | 1000 | 930 | Kii [9]: 7 µM; Kis [9]: 1.8 µM |
| COc1cc(NC(=O)Cc2nn(C)c(=O)c3ccccc23)ccc1Cl | 33 | 40 | – |
| Cn1nc(CC(=O)Nc2ccc(Br)cc2F)c2ccccc2c1=O | 1100 | 1700 | – |
| Cn1nc(CC(=O)Nc2ccc3oc4c(c3c2)CCCC4)c2ccccc2c1=O | 20 | 150 | Ratio EC50 [3]: 2; EC50 [4]: 500 nM; EC50 [5]: 1000 nM |
| COc1ccc(NC(=O)Cc2nn(C)c(=O)c3ccccc23)cc1C(F)(F)F | > 5000 | – | – |
| Cn1nc(CC(=O)Nc2ccc3c(c2)oc2ccccc23)c2ccccc2c1=O | > 5000 | – | – |
| Cn1nc(CC(=O)NN)c2ccccc2c1=O | > 5000 | – | – |
| CCOc1ccc(NC(=O)Cc2nn(C)c(=O)c3ccccc23)cc1 | > 5000 | – | – |
| Cn1nc(CC(=O)Nc2ccc(Br)c(C(F)(F)F)c2)c2ccccc2c1=O | 24 | 48 | Ratio EC50 [3]: 14; EC50 [4]: 300 nM; EC50 [5]: 4000 nM |
| Cn1nc(CC(=O)Nc2ccc(Cl)cc2Cl)c2ccccc2c1=O | > 5000 | – | – |
| Cc1cc(NC(=O)Cc2nn(C)c(=O)c3ccccc23)ccc1Br | 70 | 140 | – |
| Cn1nc(CC(=O)Nc2ccc3ocnc3c2)c2ccccc2c1=O | > 5000 | – | – |
| Cn1nc(CC(=O)Nc2cccc(Cl)c2)c2ccccc2c1=O | > 5000 | – | – |

Further lines, with some results ahead:

| IC50 [2] [nM] | SMILES | IC50 [1] [nM] | other results |
| --- | --- | --- | --- |
| > 5000 | Cn1nc(CC(=O)Nc2ccc(S(C)(=O)=O)cc2)c2ccccc2c1=O | – | – |
| 32 | O=C(Cc1n[nH]c(=O)c2ccccc12)Nc1ccc(Br)c(C(F)(F)F)c1 | 130 | – |
| > 5000 | Cn1nc(CC(=O)Nc2cc(F)c(F)c(F)c2)c2ccccc2c1=O | – | – |
| > 5000 | COc1ccccc1NC(=O)Cc1nn(C)c(=O)c2ccccc12 | – | – |
| > 5000 | Cn1nc(CC(=O)Nc2ccc(Br)cc2Br)c2ccccc2c1=O | – | – |
| 55 | Cn1nc(CC(=O)Nc2ccc(Cl)c(Cl)c2)c2ccccc2c1=O | 95 | – |
| 79 | Cc1cc(NC(=O)Cc2nn(C)c(=O)c3ccccc23)ccc1Cl | 96 | – |
| > 5000 | Cn1nc(CC(=O)NC(C)(C)C)c2ccccc2c1=O | – | – |
| 200 | Cn1nc(CC(=O)Nc2ccc(Cl)c(F)c2)c2ccccc2c1=O | 240 | – |
| 93 | Cn1nc(CC(=O)Nc2ccc3occc3c2)c2ccccc2c1=O | 85 | – |
| 400 | Cc1cc(NC(=O)Cc2nn(C)c(=O)c3ccccc23)ccc1C#N | 460 | – |
| > 5000 | COc1ccc(CNC(=O)Cc2nn(C)c(=O)c3ccccc23)cc1 | – | – |
| > 5000 | Cn1nc(CC(=O)Nc2ccc(OC(F)(F)F)cc2)c2ccccc2c1=O | – | – |
| 230 | Cn1nc(CC(=O)Nc2ccc(Cl)cc2)c2ccccc2c1=O | 280 | – |
| 30 | Cn1nc(CC(=O)Nc2ccc(Br)c(Cl)c2)c2ccccc2c1=O | 75 | – |
| > 5000 | Cn1nc(CC(=O)Nc2ccc(C(F)(F)F)cc2)c2ccccc2c1=O | – | – |
| > 5000 | Cn1nc(CC(=O)Nc2ccc(F)cc2)c2ccccc2c1=O | – | – |
